{"data": "Assay results of several laboratories", "target": "Rhodopsin kinase GRK7 (GRK7, Homo sapiens, UniProt Q8WTQ7)", "Residues used in one study (Q8WTQ7 1-553)": "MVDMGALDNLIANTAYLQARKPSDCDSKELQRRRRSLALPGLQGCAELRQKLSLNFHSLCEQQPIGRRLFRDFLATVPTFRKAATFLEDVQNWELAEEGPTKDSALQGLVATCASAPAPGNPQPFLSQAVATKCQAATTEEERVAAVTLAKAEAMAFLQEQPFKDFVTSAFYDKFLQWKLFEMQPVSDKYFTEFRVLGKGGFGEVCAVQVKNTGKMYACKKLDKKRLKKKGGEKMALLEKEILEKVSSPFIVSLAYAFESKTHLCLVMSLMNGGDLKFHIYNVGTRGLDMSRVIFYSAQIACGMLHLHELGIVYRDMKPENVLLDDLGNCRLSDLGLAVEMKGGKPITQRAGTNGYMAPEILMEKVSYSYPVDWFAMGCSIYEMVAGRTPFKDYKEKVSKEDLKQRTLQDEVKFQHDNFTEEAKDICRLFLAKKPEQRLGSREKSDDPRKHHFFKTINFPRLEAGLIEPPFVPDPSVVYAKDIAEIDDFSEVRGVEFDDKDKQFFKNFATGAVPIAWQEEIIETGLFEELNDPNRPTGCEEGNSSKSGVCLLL"}
{"Compound": "CCN1CCN(Cc2ccc(C(=O)Nc3ccc(C)c(Oc4ccc5c(c4)CC(=O)N5)c3)cc2C(F)(F)F)CC1", "assay": "binding, competition with immobilised ligand", "setting": "1 µM", "remaining binding": "100%"}
{"Compound": "Cc1cnc(Nc2ccc(C(=O)N3CCC(N4CCCC4)CC3)cc2)nc1-c1cc2ccccc2s1", "assay": "binding, competition with immobilised ligand", "setting": "1 µM", "remaining binding": "29%"}
{"Compound": "O=C(Nc1cccnn1)N1CC(C/C=C/c2cncc(Oc3ccc(C(F)(F)F)cn3)n2)C1", "assay": "cell-free assay, competition with immobilised ligand", "setting": "1 µM", "remaining binding": "85%"}
{"Compound": "CN(c1nccc(-c2cnn3ncccc23)n1)C1CC1", "assay": "binding", "setting": "1 µM", "remaining binding": "100%"}
{"Compound": "O=S(=O)(NC1CCC(c2cc(F)ccc2F)(S(=O)(=O)c2ccc(Cl)cc2)CC1)C(F)(F)F (stereo not shown)", "assay": "cell-free assay, competition with immobilised ligand", "setting": "1 µM", "remaining binding": "100%"}
{"Compound": "CNC(=O)[C@@H]1CC[C@@H](n2c(-c3ccc4cnccc4c3)nc3ccc(C(=O)NCc4cccc(C(N)=O)c4)cc32)C1", "assay": "binding, competition with immobilised ligand", "setting": "1 µM", "remaining binding": "100%"}
{"Compound": "COc1cc(-c2cn(C3CCc4c(F)cccc4N(CC(F)(F)F)C3=O)nn2)ccc1-n1cnc(C)c1 (stereo not shown)", "assay": "cell-free assay, competition with immobilised ligand", "setting": "1 µM", "remaining binding": "100%"}
{"Compound": "O=C(NCCCN1CCOCC1)c1ccc(Nc2ncc(Cl)c(-c3ccc(Cl)s3)n2)cc1", "assay": "binding, competition with immobilised ligand", "setting": "1 µM", "remaining binding": "90%"}
{"Compound": "O=C(Nc1c[nH]nc1C(=O)NC1CCNCC1)c1cc(F)cc(F)c1", "assay": "binding, competition with immobilised ligand", "setting": "1 µM", "remaining binding": "84%"}
{"Compound": "C=CC(=O)N1CCC(C(=O)NCC(=O)N2CCN(c3nc(-c4cnc(N)nc4C(F)F)nc(N4CCOCC4)n3)CC2)CC1", "assay": "binding, competition with immobilised ligand", "setting": "1 µM", "remaining binding": "87%"}
{"Compound": "N[C@H]1CCN(c2nccc(-c3cnn4ncccc34)n2)C1", "assay": "binding", "setting": "1 µM", "remaining binding": "100%"}
{"Compound": "O=C(NCCCN1CCOCC1)c1ccc(Nc2nccc(-c3cc4ccccc4s3)n2)cc1", "assay": "binding, competition with immobilised ligand", "setting": "1 µM", "remaining binding": "100%"}
{"Compound": "C[C@H]1CCN(c2nccc(-c3cnn4ncccc34)n2)C1", "assay": "binding", "setting": "1 µM", "remaining binding": "78%"}
{"Compound": "C[C@H](c1ccc(F)cc1)N(Cc1cccc(C(=O)O)c1)C(=O)c1cnc2ccccc2c1", "assay": "cell-free assay, competition with immobilised ligand", "setting": "1 µM", "remaining binding": "100%"}
{"Compound": "CN(CCCC(F)(F)F)c1nccc(-c2cnn3ncccc23)n1", "assay": "binding", "setting": "1 µM", "remaining binding": "93%"}
{"Compound": "NS(=O)(=O)c1cc(NC(=O)Cc2ccccc2)ccc1Oc1cccc(Cl)c1", "assay": "cell-free assay, competition with immobilised ligand", "setting": "1 µM", "remaining binding": "77%"}
{"Compound": "CN(C)c1ncc(F)c(-c2cnn3ncccc23)n1", "assay": "binding", "setting": "1 µM", "remaining binding": "100%"}
{"Compound": "O=C(NCc1ncc(C(F)(F)F)cc1Cl)c1ccc2c(c1)C1(CCS(=O)(=O)CC1)[C@H](C1CC1)N2S(=O)(=O)c1ccc(F)cc1", "assay": "cell-free assay, competition with immobilised ligand", "setting": "1 µM", "remaining binding": "80%"}
{"Compound": "CC1CCCN1c1nccc(-c2cnn3ncccc23)n1 (stereo not shown)", "assay": "binding", "setting": "1 µM", "remaining binding": "100%"}
{"Compound": "O=C(Nc1ccc(Oc2ccc(F)cc2)cc1)N1CCc2ncccc2[C@H]1c1ccc(F)cc1", "assay": "cell-free assay, competition with immobilised ligand", "setting": "1 µM", "remaining binding": "100%"}
{"Compound": "CN(C)c1nccc(-c2cnc3ncccn23)n1", "assay": "binding", "setting": "1 µM", "remaining binding": "41%"}
{"Compound": "COc1ncc2cc3ccccc3nc2c1C#N", "assay": "cell-free assay, competition with immobilised ligand", "setting": "5 µM", "remaining binding": "100%"}
